Source: PMC4832564 (Amyloid : the international journal of experimental and …, 2015)
Like-named read-outs stand apart in the source and are kept apart here. Each block holds one molecule with its values, some of them ahead of it. Where no end group is shown, it is not given here.

Key:
[1] = test system: synthetic rVλ6Wil fibrils; type: binding, human; settings: for % bound relative to no inhibitor: 50 μg rVλ6Wil fibrils, mean of duplicate experiments
Outline: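 ¹²⁵I-p5 or ¹²⁵I-RAGE VC1 (chloramine T iodination) pre-incubated 30 min RT with AGE-BSA, BSA, enoxaparin or E. coli-expressed human S100B (100, 4 or 1 μM). 50 μg fibrils from E. coli-made rVλ6Wil then added in PBS/0.05% tween 20 (S100B: TBS with 1 mM CaCl₂) and rotated 1 h RT. Spun twice at 16 000 × g, 10 min each. Pellet and supernatant gamma-counted; % bound relative to no inhibitor; mean of duplicate experiments.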

[2] = mouse, in vivo, iv
systemic AA amyloid = type: in vivo, mouse; settings: mice with systemic visceral AA amyloidosis, 2 h post-injection iv; triplicate
[3] = test system: heparin and synthetic amyloid fibrils; settings: cited from earlier work
[4] = target: Synthetic amyloid fibrils of the recombinant λ6 variable domain from patient Wil (rVλ6Wil) (human); test: co-sedimentation
[5] = target: Synthetic amyloid fibrils of human islet amyloid polypeptide (IAPP) (human) (UniProt P10997); test: co-sedimentation
Sequence of Synthetic amyloid fibrils of human islet amyloid polypeptide (IAPP) (human) (P10997 34-70): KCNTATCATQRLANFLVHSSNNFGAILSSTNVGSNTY

[6] = target: Synthetic amyloid fibrils of the recombinant λ6 variable domain from patient Wil (rVλ6Wil) (human); test: co-sedimentation; remark: listed apart in the source
[7] = target: Synthetic amyloid fibrils of Aβ(1–40); test: co-sedimentation

Molecule: 99mTc-p5: peptide p5 radiolabeled with 99mTc (CGGYSKAQKAQAKQAKQAQKAQKAQAKQAKQ; also: 99mTc radiolabel)
- T:M ratio, Heart [2]: 2.75
- T:M ratio, L. Kidney [2]: 659.97
- T:M ratio, Liver [2]: 12.44
- T:M ratio, Low. Intestine [2]: 14.55
- T:M ratio, Muscle [2]: 1.00
- T:M ratio, Pancreas [2]: 3.92
- T:M ratio, R. Kidney [2]: 711.82
- T:M ratio, Spleen [2]: 4.65
- T:M ratio, Stomach [2]: 9.62
- T:M ratio, Up. Intestine [2]: 8.88
- distribution of radiotracer by SPECT/CT in AA mice (systemic AA amyloid): coincident retention of both radiotracers in the amyloid-laden liver and spleen

Molecule: 125I-p5: peptide p5 radioiodinated with 125I (CGGYSKAQKAQAKQAKQAQKAQKAQAKQAKQ; also: 125I radiolabel)
- % bound relative to no inhibitor ([1]; PBS): 100.0%
- % bound relative to no inhibitor ([1]; TBS with 1 mM CaCl2): 76.5%

Molecule: GGGYSRAQRAQARQARQAQRAQRAQARQARQ [p5R]
- affinity relative to p5 [3]: higher affinity for both heparin and synthetic amyloid fibrils

Molecule: CGGYSKAQKAQAKQAKQAQKAQKAQAKQAKQ (not fully specified; also: 99mTc-labeled in imaging studies) [Peptide p5]
- % bound relative to no inhibitor (no inhibitor, PBS) [6]: 100%
- % bound relative to no inhibitor (no inhibitor, TBS with 1 mM CaCl2) [6]: 76.5%
- % bound relative to no inhibitor, with 4 μM enoxaparin [6]: 97.6%
- % bound relative to no inhibitor, with 100 μM enoxaparin [6]: 87.4%
- % bound to the fibril pellet [6]: > 50%
- % bound to the fibril pellet [7]: > 50%

Other lines, results leading:

- decrease in binding to fibrils on addition of BSA ([1]; 125I-labelled, BSA added (100 μM in Table 1)): ~ 30%
- decrease in binding with the synthetic amyloid fibrils ([1]; 125I-labelled, Enoxaparin 100 μM): 13%
- decrease in binding to fibrils on addition of S100B ([1]; 125I-labelled, human recombinant S100B, in the presence of 1 mM CaCl2): 20%
- reduction of reactivity with rVλ6Wil fibrils ([1]; 125I-labelled, pre-incubation with AGE-BSA at 100 μM): ~ 90%
Molecule: CGGYSKAQKAQAKQAKQAQKAQKAQAKQAKQ [p5]

- % bound relative to no inhibitor (no inhibitor, PBS) [4]: 100%
- % bound relative to no inhibitor (no inhibitor, TBS with 1 mM CaCl2) [4]: 102%
- % bound relative to no inhibitor, with 4 μM enoxaparin [4]: 102%
- % bound relative to no inhibitor, with 100 μM enoxaparin [4]: 94%
- % reduction of ^125I-p5R binding to IAPP fibrils [5]: 70%
- % reduction of ^125I-p5 binding to IAPP fibrils [5]: 90%
Molecule: Recombinant human RAGE VC1 (soluble recombinant variable and constant-1 domains of RAGE) (domain or fragment)

- % bound to the fibril pellet [6]: > 50%
- % bound to the fibril pellet [7]: > 50%
Molecule: GGGYSRAQRAQARQARQAQRAQRAQARQARQ (also: radioiodinated (125I, chloramine T)) [Peptide p5R]
